Results on three compounds are retold here after paper PMC4002122 (Chemical Research in Toxicology, 2014).

Data set [1] deals with T1, UGT2B7 (Homo sapiens, UniProt P16662).
T1 sequence (P16662 24-529): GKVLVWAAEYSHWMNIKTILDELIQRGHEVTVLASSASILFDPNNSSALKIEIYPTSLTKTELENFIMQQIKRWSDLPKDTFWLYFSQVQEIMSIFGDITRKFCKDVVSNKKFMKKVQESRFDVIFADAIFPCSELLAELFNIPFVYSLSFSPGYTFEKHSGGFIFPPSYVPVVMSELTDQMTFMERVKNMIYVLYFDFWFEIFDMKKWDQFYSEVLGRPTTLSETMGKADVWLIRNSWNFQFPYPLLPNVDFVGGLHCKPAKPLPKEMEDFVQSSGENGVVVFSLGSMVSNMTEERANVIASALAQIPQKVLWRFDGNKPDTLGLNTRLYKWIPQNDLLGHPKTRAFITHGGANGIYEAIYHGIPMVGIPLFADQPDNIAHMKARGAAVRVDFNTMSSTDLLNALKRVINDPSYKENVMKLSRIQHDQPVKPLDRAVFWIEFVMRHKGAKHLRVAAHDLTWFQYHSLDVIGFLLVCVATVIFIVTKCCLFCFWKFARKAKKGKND
In words: Screening of recombinant UGT2B7 for glucuronidation activity. It is filed as in vitro ADME. Conditions: 250 μM substrate, 5 μg protein, 60 min, 37 °C. Put shortly: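 UGT1A1, 1A3, 1A4 and 1A6–1A10 were His-tagged and expressed in baculovirus-infected Sf9 cells; UGT2B4, 2B7, 2B15 and 2B17 were commercial membranes run per supplier protocol. 5 μg membrane protein with 250 μM substrate, 2 mM UDP-GlcUA, Tris–HCl pH 7.4, MgCl2, saccharolactone, 2% DMSO; 37 °C, 60 min; no-substrate controls. Products measured by HPLC-UV/vis; β-glucuronidase hydrolysis separated O- from carboxyl glucuronides.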

Data set [2] in a line: Glucuronidation by human hepatic microsomes. It is filed as in vitro ADME. Conditions: 60 min, 50 μg of human liver proteins, 0.25 mM substrate, 3 mM UDP-GlcUA. Put shortly: (§1)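 Microsomes from individual human livers (10 donors), a pooled liver sample and hepatosomes, or from intestines (13 donors). Substrate dried from ethanol, redissolved in DMSO and sonicated. Incubated 37 °C, 60 min; ethanol stop, centrifuged. Glucuronides measured by reversed-phase HPLC-UV; nmol/mg/min, median and range.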

Data set [3] concerns tubulin. The following applies: cited from earlier work.
A short description of data set [4]: Glucuronidation by human intestinal microsomes. Type of data set: in vitro ADME. Conditions: 0.25 mM substrate, 60 min. Put shortly: as §1

`COc1cc(/C=C/c2cc([N+](=O)[O-])c(O)c([N+](=O)[O-])c2)cc(OC)c1` [DNR-1, (E)-4-(3,5-dimethoxystyryl)-2,6-dinitrophenol]: the “glucuronidation activity (glucuronide formed)” value in data set [1] is listed as “No activity”. The “metabolism with human liver microsomes” value in data set [2] was “not metabolized”.
For `COc1ccc(/C=C(/C(=O)O)c2cc(OC)c(OC)c(OC)c2)cc1O` [NI-12a, (E)-3-(3-hydroxy-4-methoxyphenyl)-2-(3,4,5-trimethoxyphenyl)acrylic acid], the antitubulin activity result in data set [3] is given as “effective antitubilin agent”. In addition, the glucuronidation activity result in data set [4] (donors HI27, HI28, HI29, and HI54) is reported as “failed to display glucuronidation activity”. Also, the metabolites produced entry was “only one (the hydroxyl) metabolite” in data set [4] (donors HI34, HI36, HI40, and HI41); “two (hydroxyl and carboxyl) metabolites” in data set [4] (remaining donors with activity).
Turning to `COc1ccc(C=Cc2cc(OC)cc(OC)c2/C=N/O)cc1` [NI-ST-05, (E)-2,4-dimethoxy-6-(4-methoxystyryl)benzaldehyde oxime], the “glucuronidation activity (glucuronide formed)” value in data set [1] is “inactive”. Further, the metabolites produced result in data set [4] (all other donors (than HI27, HI29, HI30)) is “one metabolite”. Further, the glucuronidation activity result in data set [4] (donors HI27, HI29, and HI30) is given as “failed to display glucuronidation activity”.
